Assay results taken from ChEMBL document CHEMBL1938254, “Semisynthetic neoboutomellerone derivatives as ubiquitin-proteasome pathway inhibitors” (Bioorg Med Chem, 2012).
Values joined by “and” are separate entries in the source; they are usually repeats but may differ in a detail not shown here. Equal values may be shown once. Active and inactive are the calls of the source. The rule behind the calls is not given here.

Legend:
[1] = tested on: DLD-1; assay: Inhibition of 20S proteasome in human DLD1 cells transfected with 4Ub-Luc gene assessed as bioluminescence induction factor at 1 uM after 8 hrs by luciferase reporter gene assay relative to epoxomicin; assay type: cell-based
Procedure, shortened: (§1)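 Stably transfected DLD-1 cells expressing 4Ub-Luc reporter, cultured in MEM with 5% heat-inactivated serum. Seeded at 10⁴ cells/well and treated with compound or solvent for 8 h. Luciferase activity in lysates read by luminometer. Induction factor = signal of treated over untreated cells, normalised to epoxomicin at 10^-7 M run in parallel (set to 100). IF ≥10 counted active.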

[2] = tested on: DLD-1; assay: Inhibition of 20S proteasome in human DLD1 cells transfected with 4Ub-Luc gene assessed as bioluminescence induction factor at 5 uM after 8 hrs by luciferase reporter gene assay relative to epoxomicin; assay type: cell-based; procedure, shortened: as §1
[3] = Cytotoxicity against human WM266.4 cells after 72 hrs by ATPlite assay; assay type: functional, cell-based; details: WM 266-4, 72 h
Procedure, shortened: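 WM-266-4 metastatic melanoma cells grown in DMEM with 10% fetal calf serum, 2 mM L-glutamine, fungizone and penicillin–streptomycin at 37 °C, 5% CO2. Seeded at 3 × 10⁴ cells/ml, left 24 h, then exposed to increasing compound concentrations for 72 h. Viability read as ATP level (ATPlite). IC50 from nonlinear sigmoidal fit with variable Hill slope; mean of two independent experiments.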

[4] = tested on: DLD-1; assay: Inhibition of 20S proteasome in human DLD1 cells transfected with 4Ub-Luc gene assessed as bioluminescence induction factor at 0.5 uM after 8 hrs by luciferase reporter gene assay relative to epoxomicin; assay type: cell-based; procedure, shortened: as §1
[5] = tested on: DLD-1; assay: Inhibition of 20S proteasome activity in human DLD1 cells transfected with 4Ub-Luc gene assessed as bioluminescence induction factor at 10 uM after 8 hrs by luciferase reporter gene assay relative to epoxomicin; assay type: cell-based; procedure, shortened: as §1
[6] = Inhibition of peptide-glutamyl-peptide-hydrolyzing activity of 20S proteasome in human DLD1 cells transfected with 4Ub-Luc gene using Z-Leu-Leu-Glu-AMC as substrate after 6 hrs by spectrofluorometric analysis; assay type: cell-based; details: dld-1
Procedure, shortened: (§2)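 DLD-1 4Ub-Luc cells seeded at 10⁴ cells/well, exposed to compound or solvent for 6 h, then 30 min in reaction buffer (30 mM Tris–HCl pH 7.5, 1 mM ATP). Chymotrypsin-like and PGPH activities read with specific fluorogenic substrates.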

[7] = Inhibition of chymotrypsin-like activity of 20S proteasome in human DLD1 cells transfected with 4Ub-Luc gene using Succinyl-Leu-Leu-Val-Tyr-AMC as substrate after 6 hrs by spectrofluorometric analysis; assay type: cell-based; details: dld-1; procedure, shortened: as §2
[8] = tested on: DLD-1; assay: Inhibition of peptide-glutamyl-peptide-hydrolyzing activity of 20S proteasome in human DLD1 cells transfected with 4Ub-Luc gene using Z-Leu-Leu-Glu-AMC as substrate at 40 uM after 6 hrs by spectrofluorometric analysis; assay type: cell-based
Procedure, shortened: (§3)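 Stably transfected DLD-1 4Ub-Luc cells seeded at 10⁴ cells/well, exposed to compound or solvent for 6 h, then incubated a further 30 min in reaction buffer (30 mM Tris–HCl pH 7.5, 1 mM ATP) with an activity-specific fluorogenic substrate; cellular proteasome activity read by fluorescence. Cells grown in MEM with 5% heat-inactivated serum.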

[9] = tested on: DLD-1; assay: Inhibition of chymotrypsin-like activity of 20S proteasome in human DLD1 cells transfected with 4Ub-Luc gene using Succinyl-Leu-Leu-Val-Tyr-AMC as substrate at 20 uM after 6 hrs by spectrofluorometric analysis; assay type: cell-based; procedure, shortened: as §3
[10] = tested on: DLD-1; assay: Inhibition of 20S proteasome in human DLD1 cells transfected with 4Ub-Luc gene assessed as bioluminescence induction factor at 0.1 uM after 8 hrs by luciferase reporter gene assay relative to epoxomicin; assay type: cell-based; procedure, shortened: as §1

Structure (SMILES)	fold change (FC) [1]	fold change (FC) [2]	IC50 [3] [µM]	fold change (FC) [4]	fold change (FC) [5]	IC50 [6] [µM]	IC50 [7] [µM]	inhibition [8]	inhibition [9]	fold change (FC) [10]
C=CCOC[C@H](C)C(=C)C(=O)[C@H](O)[C@@H](C)[C@H]1[C@@H](OC(C)=O)C[C@@]2(C)[C@@H]3CC[C@H]4[C@H](C)C(=O)C=C[C@@]45C[C@@]35CC[C@]12C	49	13	0.78	3.7	1.5					
C=C(C(=O)[C@H](OC(C)=O)[C@@H](C)[C@H]1[C@@H](OC(C)=O)C[C@@]2(C)[C@@H]3CC[C@H]4[C@H](C)C(=O)C=C[C@@]45C[C@@]35CC[C@]12C)[C@@H](C)COC(=O)CN(C)C	50	11	0.61	66	2.7	52	31			
C=C(C(=O)[C@H](O)[C@@H](C)[C@H]1[C@@H](OC(C)=O)C[C@@]2(C)[C@@H]3CC[C@H]4[C@H](C)C(=O)C=C[C@@]45C[C@@]35CC[C@]12C)[C@@H](C)CO	45	28	1.6	1.4	2.9	51	42			
C[C@]12C(=O)C=CCC1=CC[C@@H]1[C@@H]2CC[C@]2(O)C(=O)O[C@@]3(C)[C@H]4C[C@]5(C)[C@@H](CO[C@@]16O[C@@]32[C@H]5C6=O)C(=O)O4		19						Active	Active	
C=C(C(=O)[C@H](OC(C)=O)[C@@H](C)[C@H]1[C@@H](OC(C)=O)C[C@@]2(C)[C@@H]3CC[C@H]4[C@H](C)C(=O)C=C[C@@]45C[C@@]35CC[C@]12C)[C@@H](C)COC(=O)N1CCN(C)CC1	68	4.2	0.5	8	1	16	13			
C=C(C(=O)[C@H](O)[C@@H](C)[C@H]1[C@@H](OC(C)=O)C[C@@]2(C)[C@@H]3CC[C@H]4[C@H](C)C(=O)C=C[C@@]45C[C@@]35CC[C@]12C)[C@@H](C)COC(=O)N1CCN(C)CC1			0.46			32	39			
C=C(C(=O)[C@H](OC(=O)CCl)[C@@H](C)[C@H]1[C@@H](OC(C)=O)C[C@@]2(C)[C@@H]3CC[C@H]4[C@H](C)C(=O)C=C[C@@]45C[C@@]35CC[C@]12C)[C@@H](C)COC(C)=O	64	21	0.66	23	5	100	50			
CC[C@H](C)[C@H](NC(=O)[C@H]([C@@H](C)CC)N(C)C(C)=O)C(=O)N[C@H](C(=O)N[C@@H](CC(C)C)C(=O)[C@@]1(C)CO1)[C@@H](C)O [EPOXOMYCIN]	112		0.0048			0.06	0.006			100
C=C(C(=O)[C@H](OS(=O)(=O)O)[C@@H](C)[C@H]1[C@@H](OC(C)=O)C[C@@]2(C)[C@@H]3CC[C@H]4[C@H](C)C(=O)C=C[C@@]45C[C@@]35CC[C@]12C)[C@@H](C)COS(=O)(=O)O	1	1		1	1.1	> 1000	> 1000			
C=C(C(=O)[C@H](OC(C)=O)[C@@H](C)[C@H]1[C@@H](OC(C)=O)C[C@@]2(C)[C@@H]3CC[C@H]4[C@H](C)C(=O)C=C[C@@]45C[C@@]35CC[C@]12C)[C@@H](C)CO [NEOBOUTOMELLERONE]	48	37	2.8	2.1	4.4	23	16			
C=C(C(=O)[C@H](OC(C)=O)[C@@H](C)[C@H]1[C@@H](OC(C)=O)C[C@@]2(C)[C@@H]3CC[C@H]4[C@H](C)C(=O)C=C[C@@]45C[C@@]35CC[C@]12C)[C@@H](C)COC(C)=O	11	48	1.5	1.1		43	35			
C=C(C(=O)[C@H](O)[C@@H](C)[C@H]1[C@@H](OC(C)=O)C[C@@]2(C)[C@@H]3CC[C@H]4[C@H](C)C(=O)C=C[C@@]45C[C@@]35CC[C@]12C)[C@@H](C)COC(C)=O	26	29	0.99	1.7	6	45	31			
CC(C)C[C@H](NC(=O)[C@H](Cc1ccccc1)NC(=O)c1cnccn1)B(O)O [BORTEZOMIB]	117		0.035			0.0009	0.0002			133
C=C(C(=O)[C@H](OC(=O)CNC(=O)OC(C)(C)C)[C@@H](C)[C@H]1[C@@H](OC(C)=O)C[C@@]2(C)[C@@H]3CC[C@H]4[C@H](C)C(=O)C=C[C@@]45C[C@@]35CC[C@]12C)[C@@H](C)COC(C)=O	69	3.4	1	76	1.6	23	17			
C=C(C(=O)[C@H](OC(C)=O)[C@@H](C)[C@H]1[C@@H](OC(C)=O)C[C@@]2(C)[C@@H]3CC[C@H]4[C@H](C)C(=O)C=C[C@@]45C[C@@]35CC[C@]12C)[C@@H](C)COP(=O)(OCC)OCC	43	16		3	2	91	19			
C=C(C(=O)[C@H](O)[C@@H](C)[C@H]1[C@@H](OC(C)=O)C[C@@]2(C)[C@@H]3CC[C@H]4[C@H](C)C(=O)C=C[C@@]45C[C@@]35CC[C@]12C)[C@@H](C)COC(=O)CCC(=O)O	62 and 46	11 and 18		6 and 2.6	3.5 and 5	47	61			
CC(=O)N[C@@H](CSC(=O)[C@]1([C@@H](O)C(C)C)NC(=O)[C@H](C)[C@@H]1O)C(=O)O [LACTACYSTIN]	72	106			93	0.3	0.07			6.2
C=C(C(=O)[C@H](OC(C)=O)[C@@H](C)[C@H]1[C@@H](OC(C)=O)C[C@@]2(C)[C@@H]3CC[C@H]4[C@H](C)C(=O)C=C[C@@]45C[C@@]35CC[C@]12C)[C@@H](C)COC(=O)Nc1ccc(N(C)C)cc1	51	63	0.96	19	60	> 1000	> 1000			
C=C(C(=O)[C@H](OC(=O)CCC(=O)O)[C@@H](C)[C@H]1[C@@H](OC(C)=O)C[C@@]2(C)[C@@H]3CC[C@H]4[C@H](C)C(=O)C=C[C@@]45C[C@@]35CC[C@]12C)[C@@H](C)COC(C)=O	69	16		2	3	10	12			
C=C(C(=O)[C@H](O)[C@@H](C)[C@H]1[C@@H](OC(C)=O)C[C@@]2(C)[C@@H]3CC[C@H]4[C@H](C)C(=O)C=C[C@@]45C[C@@]35CC[C@]12C)[C@@H](C)COC(=O)Nc1ccc(N(C)C)cc1	51	47	0.82	11	34	> 1000	> 1000			
C=C(C(=O)[C@H](OC(C)=O)[C@@H](C)[C@H]1[C@@H](OC(C)=O)C[C@@]2(C)[C@@H]3CC[C@H]4[C@H](C)C(=O)C=C[C@@]45C[C@@]35CC[C@]12C)[C@@H](C)COC(=O)Nc1ccccc1	42	60	0.19	6.4		> 1000	> 1000			
